One assay concerns Salmonella enterica. Briefly: Antibacterial activity against Salmonella enterica ATCC 14028 incubated for 12 hrs at 37 degC. It counts as functional. The following applies: ATCC 14028, 12 h. The gist of the method: (§1)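 Bacteria grown overnight in LB broth at 37 °C, centrifuged and washed twice in sterile water. DMSO compound stocks serially 2-fold diluted in Plate Count Broth over 50 to 0.8 μg/mL. Inoculum 5 × 10^5 cfu/mL final, 12 h at 37 °C. MIC taken as lowest concentration with no visible growth. Ampicillin reference.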

Another assay relates to Kocuria rhizophila. Briefly: Antibacterial activity against Kocuria rhizophila NBRC 12708 incubated for 12 hrs at 37 degC. It counts as functional. The following applies: NBRC 12708, 12 h. The gist of the method:
as §1

The test system of the next assay is Staphylococcus aureus. Briefly: Antibacterial activity against Staphylococcus aureus ATCC 25923 incubated for 12 hrs at 37 degC. It counts as functional. The following applies: ATCC 25923, 12 h. The gist of the method: as §1
Another assay concerns Bacillus subtilis. The assay can be described thus: Antibacterial activity against Bacillus subtilis ATCC 6633 incubated for 12 hrs at 37 degC. It counts as functional. The following applies: ATCC 6633, 12 h. An outline of the steps: as §1
Another assay has as its system Proteus hauseri. The assay can be described thus: Antibacterial activity against Proteus hauseri NBRC 3851 incubated for 12 hrs at 37 degC. The assay is classed as functional. The following applies: NBRC 3851, 12 h. An outline of the steps:
as §1

For a further assay, the system named is A549. Briefly: Cytotoxicity against human A549 cells after 72 hrs by sulforhodamine B assay. The following applies: A549, 72 h. The assay is classed as functional, cell-based. The gist of the method: (§2)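 Cells seeded at 3 × 10^4 cells/mL and exposed to a range of compound concentrations at 37 °C, 5% CO2, for 72 h. Fixed with 10% TCA for 1 h, stained with 0.4% SRB in 1% acetic acid, dye dissolved in 10 mM Tris pH 10.0. Survival expressed relative to solvent control; IC50 by nonlinear regression. Etoposide positive control.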

For another assay, the system named is Trichophyton rubrum. Briefly: Antifungal activity against Trichophyton rubrum NBRC 9185. It counts as functional, organism-based. An outline of the steps: (§3)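 Fungi grown on potato dextrose agar for 2 weeks at 28 °C. Spores harvested, washed twice and suspended at 5 × 10^5 spores/mL, then diluted into potato dextrose broth (5 × 10^4 cells/mL) with test compound in DMSO (0.5% final). DMSO solvent control; amphotericin B positive control.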

A further assay relates to MDA-MB-231. The assay can be described thus: Cytotoxicity against human MDA-MB-231 cells after 72 hrs by sulforhodamine B assay. The assay is classed as functional, cell-based. The following applies: MDA-MB-231, 72 h. The gist of the method:
as §2
(In general: In SRB staining, fixed cells bind dye roughly in proportion to their protein.)

Another assay relates to Candida albicans. Briefly: Antifungal activity against Candida albicans ATCC 10231. The assay is classed as functional. The gist of the method: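 C. albicans grown in YPD medium for 48 h at 28 °C, centrifuged and washed twice with sterile water. Cells (5 × 10^4 cells/mL) in potato dextrose broth with test compound in DMSO (0.5% final). DMSO solvent control; amphotericin B positive control.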

Another assay relates to K562. Briefly: Cytotoxicity against human K562 cells after 72 hrs by sulforhodamine B assay. The assay is classed as functional, cell-based. The following applies: K562, 72 h. An outline of the steps: as §2
Assay [1] can be described thus: Cytotoxicity against human SNU638 cells after 72 hrs by sulforhodamine B assay. The assay is classed as functional, cell-based. The following applies: SNU-638, 72 h. An outline of the steps: as §2
Another assay concerns HCT-116. The assay can be described thus: Cytotoxicity against human HCT116 cells after 72 hrs by sulforhodamine B assay. The following applies: HCT-116, 72 h. It counts as functional, cell-based. The gist of the method: as §2
Assay [2] can be described thus: Cytotoxicity against human SKHEP1 cells after 72 hrs by sulforhodamine B assay. It counts as functional, cell-based. The following applies: SK-HEP1, 72 h. The gist of the method:
as §2

For the next assay, the system named is Aspergillus fumigatus. The assay can be described thus: Antifungal activity against Aspergillus fumigatus HIC 6094. The assay is classed as functional. The gist of the method: as §3
The test system of assay [3] is Trichophyton mentagrophytes. The assay can be described thus: Antifungal activity against Trichophyton mentagrophytes IFM 40996. The assay is classed as functional, organism-based. The gist of the method: as §3
The nature of assay [4]: Inhibition of Staphylococcus aureus ATCC 6538p sortase A delta24 mutant using H2N-Abz-LPXTG-Dap(Dnp)-NH2 fluorescent substrate incubated for 1 hr by fluorescence based assay. An outline of the steps:
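Recombinant SrtAΔ24 (24 μg), srtA gene from S. aureus ATCC 6538p. Buffer 50 mM Tris-HCl, 150 mM NaCl, pH 7.5, 5 mM CaCl2, with 1 μg Abz-LPXTG-Dap(Dnp) peptide, 1 mM pentaglycine and compound at several concentrations (0.5% DMSO final). 1 h at 37 °C. Fluorescence read at excitation 317 nm, emission 420 nm. p-Hydroxymercuribenzoic acid positive control.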

Converted amounts (≈) assume the structure as drawn. The source made the active and inactive calls.

Turning to `CC1(C)S[C@@H]2[C@H](NC(=O)[C@H](N)c3ccccc3)C(=O)N2[C@H]1C(=O)O` [AMPICILLIN], the MIC is 4.5 µM against Salmonella enterica; 0.6 µM in the assay on Kocuria rhizophila; 4.5 µM with Staphylococcus aureus; 1.1 µM in the assay with Bacillus subtilis; below 0.6 µM in the assay on Proteus hauseri.

Turning to `CC(=O)Cc1cc(O)c2c(c1)CCc1c-2cc2c(c1O)C(=O)c1c(O)cc(O)cc1C2=O`, the IC50 in the assay with A549 was above 100 µM; in the assay on MDA-MB-231, above 100 µM; with K562, 18.3 µM; in assay [1], above 100 µM; with HCT-116, above 100 µM; in assay [2], above 100 µM. The MIC result (with Trichophyton rubrum; with Candida albicans; in the assay on Aspergillus fumigatus; in assay [3]) was “inactive” in each case. Further, the MIC against Salmonella enterica, against Kocuria rhizophila, against Staphylococcus aureus, against Bacillus subtilis and in the assay with Proteus hauseri was above 100 µg/mL throughout.

Take `COc1ccc2oc3c(O)c4c(c(O)c3c(=O)c2c1O)-c1c(cc(CC(C)=O)c(C(=O)N[C@@](C)(CO)C(=O)O)c1O)CC4`: the IC50 in the assay on A549 was 1.7 µM; in the assay on MDA-MB-231 it was 1.2 µM; in [4], 43.2 µM; with K562 it was above 100 µM; in [1], 0.8 µM; in the assay with HCT-116 it was 0.9 µM. In assay [2], it took 1.9 µM to reach half-maximal inhibition (IC50). The MIC with Salmonella enterica amounted to 0.7 µM; in the assay with Candida albicans, 21.1 µM (≈ 12.5 µg/mL); in the assay on Kocuria rhizophila, 10.5 µM; against Staphylococcus aureus, 10.5 µM; in the assay with Aspergillus fumigatus, 84.3 µM (≈ 50 µg/mL); against Bacillus subtilis, 0.7 µM. The compound further returned an MIC in the assay with Proteus hauseri of 21.1 µM.

Compound Para-Hydroxymercuribenzoic acid registered an IC50 in assay [4] of 104 µM.

Regarding `COc1cc([C@@H]2c3cc4c(cc3[C@@H](O[C@@H]3O[C@@H]5CO[C@@H](C)O[C@H]5[C@H](O)[C@H]3O)[C@H]3COC(=O)[C@H]23)OCO4)cc(OC)c1O` [ETOPOSIDE], the IC50 with A549 was 0.8 µM; in the assay on MDA-MB-231, 10.6 µM; with K562, 3.1 µM; in [1] it was 0.5 µM; in the assay with HCT-116, 1.9 µM; in [2], 1.1 µM.

What is called MIC is the smallest concentration in the dilution series that meets the test's criterion for growth inhibition. Usually IC50 stands for the concentration needed to halve the response being measured. Read a low IC50 as inhibition by little substance.

For the origin of these results see ChEMBL document CHEMBL3576810, “Pentacyclic antibiotics from a tidal mud flat-derived actinomycete” (J Nat Prod, 2015).
